Test results taken from ChEMBL document CHEMBL1139556, “Synthesis and biological evaluation of gemcitabine-lipid conjugate (NEO6002)” (Bioorg Med Chem Lett, 2005).

Assays:
Cell line [1] = test: Ability (9 umol/kg) tested for inhibition of BxPC-3 human pancreatic tumor growth (n=8); format: functional
Outline: (§1)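 BxPC-3 human pancreatic tumour cells (5 × 10⁶) implanted subcutaneously in SCID mice. At 80–160 mm³, tumours randomised into groups. Dosing on days 1, 7, 15, 22, 26, 29 and 33, with an equal-volume vehicle control group. Tumour volume measured by Vernier calipers, followed up to 50 days. % growth = 100 × (Vt/V0), where V0 is the volume on the first treatment day.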

Cell line [2] = test: Ability (18 umol/kg) tested for inhibition of BxPC-3 human pancreatic tumor growth (n=8); format: functional; outline: as §1
Cell line [3] = test: Ability (36 umol/kg) tested for inhibition of BxPC-3 human pancreatic tumor growth (n=8); format: functional; outline: as §1
[4] = Ability (18 umol/kg) tested on mortality of non-diseased CD2F1 mice at day 8 (n=8); format: ADME; conditions: CD2F1, mouse, in vivo
Outline: (§2)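 Multiple-dose toxicity in non-diseased CD2F1 mice. Five or six daily doses given (schedule days 1–5 or 1–6). Mortality recorded, reported as % mortality at day 8.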

[5] = Ability (27 umol/kg) tested on mortality of non-diseased CD2F1 mice at day 8 (n=8); format: ADME; conditions: CD2F1, mouse, in vivo; outline: as §2
[6] = Ability (36 umol/kg) tested on mortality of non-diseased CD2F1 mice at day 8 (n=8); format: ADME; conditions: CD2F1, mouse, in vivo; outline: as §2

## CCCCCCOCC(COP(=O)(OC)OCC(COP(=O)(OC)OCC(COCCCCCC)OCCCCCC)OC(=O)CCC(=O)OC[C@H]1O[C@@H](n2ccc(N)nc2=O)C(F)(F)[C@@H]1O)OCCCCCC (stereo partly drawn)
Cell line [1]
  Growth: 1387%
Cell line [2]
  Growth: 1393%
Cell line [3]
  Growth: 1022%

## Nc1ccn([C@@H]2O[C@H](CO)[C@@H](O)C2(F)F)c(=O)n1 [GEMCITABINE]
[4]
  mortality at 8 day: 0%
[5]
  mortality at 8 day: 100%
[6]
  mortality at 8 day: 100%
Cell line [1]
  Growth: 1942%
Cell line [2]
  Growth: 2007%
